Measured values pooled from the literature.
Compare with care: the assays were run in different laboratories.
Organism: Mycolicibacterium smegmatis
Observed: microbial growth

| Structure (SMILES) | test | test system | setting | MIC |
| --- | --- | --- | --- | --- |
| Cl.N=C(N)N/N=C/c1ccc(-c2ccc(/C=N/Nc3ccccc3Cl)cc2)cc1 | – | MC2155 | – | 1.7 µg/mL |
| CO[C@@H]1[C@@H](OC(N)=O)[C@@H](O)[C@H](Oc2ccc3c(O)c(NC(=O)c4ccc(O)c(CC=C(C)C)c4)c(=O)oc3c2C)OC1(C)C | resazurin | MC^2155 | 24 h | 8 µg/mL |
| COc1ccc(-c2c[nH]c(N)n2)cc1 | – | ATCC700084 MC^2155 | 48 h | 200 µM |
| CCCCCCCCCCC[C@@H](C[C@@H]1OC(=O)[C@H]1CCCCCC)OC(=O)[C@H](CC(C)C)NC=O | resazurin | MC^2155 | – | 48 µg/mL |
| CCCCCOc1ccc(-c2c[nH]c(N)n2)cc1 | – | ATCC700084 MC^2155 | 48 h | 150 µM |
| NC[C@@H]1O[C@H](O[C@H]2[C@@H](O)[C@H](O[C@@H]3[C@@H](O)[C@H](N)C[C@H](N)[C@H]3O[C@H]3O[C@H](CO)[C@@H](O)[C@H](O)[C@H]3N)O[C@@H]2CO)[C@H](N)[C@@H](O)[C@@H]1O | broth dilution | – | 72 h | 1 µg/mL |
| Cc1ccc(Nc2nc(-c3cc(C(=O)Nc4ccccc4)no3)cs2)cc1 | – | MC2155 | – | > 64 µg/mL |
| CCOc1ccc(-c2c[nH]c(N)n2)cc1 | – | ATCC700084 MC^2155 | 48 h | 200 µM |
| CO[C@H]1/C=C/O[C@@]2(C)Oc3c(C)c(O)c4c(O)c(c(/C=N/N5CCN(C)CC5)c(O)c4c3C2=O)NC(=O)/C(C)=C\C=C\[C@H](C)[C@H](O)[C@@H](C)[C@@H](O)[C@@H](C)[C@H](OC(C)=O)[C@@H]1C | resazurin | MC^2155 | 24 h | 0.8 µg/mL |
| CCCCCCc1ccc(-c2nc(N)[nH]c2C(F)(F)F)cc1 | broth dilution | ATCC700084 MC^2155 | – | > 200 µM |
| Cc1ccc(Nc2nc(-c3cc(C(=O)Nc4ccsc4)no3)cs2)cc1 | – | MC2155 | – | > 64 µg/mL |
| CCN[C@@H]1C[C@H](N)[C@@H](O[C@H]2OC(CN)=CC[C@H]2N)[C@H](O)[C@H]1O[C@H]1OC[C@](C)(O)[C@H](NC)[C@H]1O | broth dilution | – | 72 h | 2 µg/mL |
| CC[C@@H](CO)NCCN[C@@H](CC)CO | resazurin | MC^2155 | 24 h | 0.78 µg/mL |
| CCCOc1ccc(-c2c[nH]c(N)n2)cc1 | – | ATCC700084 MC^2155 | 48 h | 100 µM |
| C[C@H]1c2cccc(O)c2C(=O)C2=C(O)[C@]3(O)C(=O)C(C(N)=O)=C(O)[C@@H](N(C)C)[C@@H]3[C@@H](O)[C@@H]21 | resazurin | MC^2155 | 24 h | 0.11 µg/mL |
| Cc1ccc(Nc2nc(-c3cc(C(=O)Nc4ccccn4)no3)cs2)cc1 | – | MC2155 | – | > 64 µg/mL |
